The list is not random: actives were taken first. Their share in the collection is about 1.8%.
M5 PAM: positive allosteric modulators of human muscarinic M5 receptor. CHO-K1 hM5, Fluo-8 calcium, ACh EC20 PAM; 0% = ACh EC20, 100% = ACh EC100. activation, % at 3 µM. hit rate 0.3% among 360,000. AID 624038;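 active = activation above the run cutoff, the mean activation of all test compounds plus 3 SD, cut at about 18% in these data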
Target sequence (P08912 whole entry, looked up): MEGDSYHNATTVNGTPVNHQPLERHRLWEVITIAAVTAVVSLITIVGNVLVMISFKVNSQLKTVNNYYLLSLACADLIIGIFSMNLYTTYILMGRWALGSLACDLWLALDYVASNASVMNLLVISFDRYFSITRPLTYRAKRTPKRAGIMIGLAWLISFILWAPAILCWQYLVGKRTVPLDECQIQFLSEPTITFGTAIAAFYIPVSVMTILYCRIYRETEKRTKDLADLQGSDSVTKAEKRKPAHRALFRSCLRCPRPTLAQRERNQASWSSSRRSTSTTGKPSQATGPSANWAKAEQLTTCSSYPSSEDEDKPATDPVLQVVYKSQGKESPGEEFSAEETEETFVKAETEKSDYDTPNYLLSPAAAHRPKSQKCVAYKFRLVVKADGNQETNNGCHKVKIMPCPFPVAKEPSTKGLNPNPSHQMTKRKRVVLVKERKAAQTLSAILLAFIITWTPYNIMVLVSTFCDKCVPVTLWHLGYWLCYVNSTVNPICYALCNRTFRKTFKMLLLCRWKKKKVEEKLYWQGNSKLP
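Probe or stimulus: acetylcholine, EC20 level; Assay system: human M5 receptor in CHO-K1 cells; Schedule: compound preincubation 140 s before EC20 acetylcholine addition; Technique: intracellular calcium via Fluo-8 fluorescence; Dosing: single-point, 3 µM nominal; Read-out basis: percent activation from peak-over-basal fluorescence ratio, scaled EC20-to-EC100 acetylcholine; Repeats: one well per compound, no replicates.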
M4 ag: CHRM4 agonism in calcium assay; CHO-K1 hM4/Gqi5, Fluo-8 calcium fluorescence; vehicle 0%, full acetylcholine response 100%; activation, % at 3 µM; hit rate 0.14% among 360,000; AID 624127;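 active = activation above the run mean over all test wells plus 3 SD, cut at about 32% in these data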;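 also: peak over basal fluorescence ratio per well then scaled between controls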
M4 antag: antagonists of human muscarinic M4 receptor (CHRM4); CHO-hM4 cells, ACh EC80, Fluo-8 calcium fluorescence; hit rate 0.73% among 360,000; AID 624125; inhibition, % at 3 µM;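 active = inhibition above its plate's cutoff, the mean inhibition of sample wells plus 3 SD, cut at about 27% in these data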
M5 antag: CHRM5 antagonism in calcium assay; inhibition, % at 3 µM; P08912; CHO-hM5 cells, Fluo-8 calcium fluorescence, ACh EC80; hit rate 0.59% among 360,000;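 active = inhibition above a per-plate cutoff, the mean of that plate's test compounds plus 3 SD, cut at about 27% in these data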
M4 PAM: positive allosteric modulators of human muscarinic M4 receptor; P08173; CHO-K1 hM4/Gqi5, Fluo-8 calcium fluorescence, ACh EC20; 0% = ACh EC20, 100% = maximal ACh; activation, % at 3 µM; hit rate 0.4% among 360,000; AID 624126;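 active = activation above its plate's cutoff, the mean activation of sample wells plus 3 SD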
M5 ag: CHRM5 agonism in calcium assay; P08912; CHO-K1 hM5 cells, Fluo-8 calcium fluorescence; 0% DMSO wells, 100% maximal acetylcholine response; activation, % at 3 µM; hit rate 0.19% among 360,000; AID 624037;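 active = activation above the run's mean over test compounds plus 3 SD, cut at about 23% in these data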;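 also: signal is peak over basal fluorescence ratio across the kinetic read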
Each line names hits and unclear results; the compound was inactive in the other large screens.

O=C(CN1CCN(c2ccccc2F)CC1)c1c[nH]c2ccccc12	M5 PAM 20
COc1cccc(OC2(C)CCN(Cc3ccc(-c4ccccn4)cc3)C2)c1 (configuration not stated)	none
C#CC1(O)CCC2C3CCC4=Cc5oncc5CC4(C)C3CCC21C (configuration not stated)	none
Cc1cc(C)n2nc(SCC(=O)N3CCCC(C)C3)nc2n1 (configuration not stated)	none
CCN1CCN(c2ccc(S(=O)(=O)N3CCCCC3)cc2NC(=O)Cc2ccccc2)CC1	none
c1ccc(C(CN2CCCCC2)Oc2ccccn2)cc1 (configuration not stated)	M4 antag 35.0
C#CCOCCOCCOCCNc1nc(N2CCN(C(=O)C([C@@H](C)O)n3cc([C@@H](N)CCCCN)nn3)CC2)nc(N2CCN(C(=O)[C@H](CC(N)=O)n3cc(C(N)[C@@H](C)CC)nn3)CC2)n1 (some centres not stated)	M4 antag 35
Cc1ccc(C)c(NC(=O)CN(C)C(C)C(=O)N2CC(C)CC(C)C2)c1 (configuration not stated)	M5 PAM 19
O=C(NCCN1CCOCC1)c1ccc2c(c1)N(Cc1ccccc1F)C(=O)CS2	M4 antag 47
CC1(C)CC(NCCN2CCN(C3=CC(=C(C#N)C#N)CC(C)(C)C3)CC2)=CC(=C(C#N)C#N)C1	none
CC1CCCN1CC#CC(O)(c1ccccc1)c1ccccc1 (configuration not stated)	M4 antag 97.0, M5 antag 99.0
O=C1C(F)=CC(COC(c2ccccc2)(c2ccccc2)c2ccccc2)OC1n1cc(F)c(=O)[nH]c1=O (configuration not stated)	M4 antag 34
C/C(=N/OC(=O)c1c(-c2ccccc2Cl)noc1C)c1cnccn1	M4 antag 33.9
O=C(NC(NC(=S)Nc1ccc(Cl)cc1)C(Cl)(Cl)Cl)c1ccco1 (configuration not stated)	none
Cn1c(=O)c2[nH]c(C3CCCC3)nc2n(C)c1=O	M4 antag 101.1
CCC1CCCCN1CCCNC(=O)C1CCCN(c2nn3c(=O)cc(C)nc3s2)C1 (configuration not stated)	none
Clc1cccc2sc(N3CCOCC3)nc12	M5 PAM 26
CC(=O)c1cccc(S(=O)(=O)N2CCC(C(=O)OC3CCOC3=O)CC2)c1 (configuration not stated)	none
COc1ccc(C(CNC(=O)c2cccc(S(=O)(=O)N3CCc4ccccc43)c2)N(C)C)cc1 (configuration not stated)	none
CN(C)S(=O)(=O)c1ccc(-c2csc(N/N=C/c3ccc(O)cc3)n2)cc1	M4 antag 29
CC(On1nnc2ccccc21)C(=O)N1CCN(Cc2ccccc2)CC1 (configuration not stated)	none
c1cncc(CNc2ncnc3sccc23)c1	none
COC(C[C@@H]1O[C@H]1C(=O)COCc1ccccc1)OC	M4 PAM 24.6
O=c1[nH]c(C2CCN(S(=O)(=O)c3cccc(Cl)c3)CC2)nc2c1nnn2Cc1ccccc1	M4 antag 96
O=C1CCC/C(=N/NC(=O)c2sc3ccccc3c2Cl)C1	M5 ag 24
CCC(C(=O)OCC(=O)C1(O)CCC2C3CCC4=CC(=O)CCC4(C)C3C(O)CC21C)C(C)C (configuration not stated)	M4 antag 28
COc1ccccc1C1=NOC(C(=O)N2CCN(C(=O)c3ccco3)CC2)C1 (configuration not stated)	none
CC(C)c1ccc(-c2nc(N3CCCC3)nc3n[nH]c(N)c23)cc1	M5 PAM 54
CC(=O)Nc1csc2ccccc12	none
COc1ccc(NC(=S)NC(=O)c2ccccc2Cl)cc1	none
O=c1cc(O)c2c(=O)[nH]c(=O)n(-c3ccccc3)c2[nH]1	M4 PAM 16
COc1ccc(-n2c(C)nc3c(cnn3-c3ccc(C)c(C)c3)c2=O)cc1	M4 antag 31
CCC(C(=O)NCc1ccco1)N(C(=O)CNS(=O)(=O)c1ccccc1)c1ccc(OC)cc1 (configuration not stated)	none
CC(NC(=O)C1CCCN1C(=O)OC(C)(C)C)C(=O)OCc1ccccc1 (configuration not stated)	none
CCCOc1ccc(C(=O)NNC(=S)NC(=O)c2ccccc2)cc1	M4 ag 136.3, M4 antag 26.7, M5 ag 77.8
COc1ccc(/C=C/C(=O)OCC(=O)Nc2cc(C(N)=O)cc(C(N)=O)c2)cc1	M5 PAM 18
O=C(N/N=C/c1ccc(Cl)cc1)c1ccc2nc[nH]c2c1	none
O=C1c2ccccc2C(=O)N1Cc1ccco1	none
O=C(O)C1C(c2ccccc2)C(C(=O)Oc2ccccc2)C1c1ccccc1 (configuration not stated)	none
Cc1cccc(-n2c(O)cnc2Nc2nc(C)cc(C)n2)c1	M5 antag 27
O=C(CSc1ccc(-c2ccccn2)nn1)c1ccc(F)cc1	M5 PAM 28.2, M5 antag 31.5
Cc1cc(NC(=O)CSc2nc(-c3ccccc3)c(C#N)c(=O)[nH]2)no1	M4 PAM 21
Cc1c(P(=S)(c2ccccc2)c2ccccc2)[n+]2ccccc2n1C/C=C/c1ccccc1	M4 antag 29
COc1ccccc1CNC(=O)C1CCN(C(=O)c2sccc2-n2cccc2)CC1	none
Cc1ccsc1C(=O)OCC(=O)N1CCc2ccccc2C1	none
Nc1nonc1C(=O)NCCNCc1cc(Br)ccc1OCc1ccccc1F	M4 antag 31.7
c1ccc(CNc2ncnc3sccc23)cc1	M5 antag 40
O=S1(=O)CC(O)C(Nc2ccccc2)C1 (configuration not stated)	M5 PAM 42, M4 PAM 26
COc1ccc(S(=O)(=O)N2CCC(C(=O)NCCC(=O)Nc3cccc(Cl)c3)CC2)cc1	none
COCCN1C(=O)COc2ccccc2C1C(=O)NC1CCCCC1 (configuration not stated)	none
CCOC(=O)[C@]12CCCC=C1N(Cc1ccccc1)C(=O)[C@H](CC(=O)NCc1ccccc1)C2	none
CCN1CCN(c2ccc(S(=O)(=O)N3CCOCC3)cc2NC(=O)CCOc2ccccc2)CC1	M5 antag 29.2
COc1ccccc1N(Cc1ccccc1)S(=O)(=O)c1cccc(C(=O)N2CCCCC2)c1	none
COc1ccc([C@@H]2CC=C(C(=O)O)[C@H](c3ccccc3F)N2S(=O)(=O)c2ccccc2C)cc1	M5 PAM 20
O=C1CCCCC1Nc1ccc(Br)cc1 (configuration not stated)	none
CN1C(=O)c2cccc3c(Cl)ccc(c23)C1=O	none
CCC(=O)Nc1cccc(-c2ccc(N3CCC(C)CC3)nn2)c1	M5 PAM 20.4
